Measurements from ChEMBL document CHEMBL1123559, “Inhibition of phenylethanolamine N-methyltransferase (PNMT) by aromatic hydroxy-substituted 1,2,3,4,-tetrahydroisoquinolines: further studies on the hydrophilic pocket of the aromatic ring binding region of the active site” (J Med Chem, 1987).

T1: Phenylethanolamine N-methyltransferase (Bos taurus, UniProt P10938)
T1 sequence (P10938 whole entry): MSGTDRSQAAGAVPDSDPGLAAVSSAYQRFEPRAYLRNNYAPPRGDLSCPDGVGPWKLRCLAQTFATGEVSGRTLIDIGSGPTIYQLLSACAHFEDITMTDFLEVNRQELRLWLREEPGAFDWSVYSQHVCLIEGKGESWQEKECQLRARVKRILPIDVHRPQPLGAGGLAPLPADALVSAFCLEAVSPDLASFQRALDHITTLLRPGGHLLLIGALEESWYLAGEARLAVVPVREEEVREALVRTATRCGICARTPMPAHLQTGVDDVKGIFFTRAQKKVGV

B1: Phenylethanolamine N-methyltransferase (Bos taurus), P10938 (protein)
chain: MSGTDRSQAAGAVPDSDPGLAAVSSAYQRFEPRAYLRNNYAPPRGDLSCPDGVGPWKLRCLAQTFATGEVSGRTLIDIGSGPTIYQLLSACAHFEDITMTDFLEVNRQELRLWLREEPGAFDWSVYSQHVCLIEGKGESWQEKECQLRARVKRILPIDVHRPQPLGAGGLAPLPADALVSAFCLEAVSPDLASFQRALDHITTLLRPGGHLLLIGALEESWYLAGEARLAVVPVREEEVREALVRTATRCGICARTPMPAHLQTGVDDVKGIFFTRAQKKVGV

Assays:
[1] = target: T1, Phenylethanolamine N-methyltransferase; assay: In vitro inhibition of bovine phenylethylamine N-methyl-transferase (PNMT) using radiochemical assay.
[2] = Ratio of Vmax to Km; design: unit not given here
[3] = compound: N[C@@H]1CC2C[C@@H]1c1ccccc12; assay: (§1) In vitro inhibition of Phenylethylamine N-Methyltransferase (PNMT) using radiochemical assay.
Procedure, shortened: (§2)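 Bovine adrenal PNMT, partially purified through isoelectric precipitation, was used with phenylethanolamine as the variable substrate. At least three inhibitor concentrations were tested, all below levels giving mixed kinetics. The mix held pH 8.0 phosphate, unlabeled AdoMet (10 μM stock) and [methyl-3H]AdoMet, run 30 min at 37 °C. After a borate quench, product was extracted into toluene/isoamyl alcohol and scintillation counted. Ki and mode came from 1/V vs 1/S plots.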

[4] = compound: COc1ccc2c(c1)C1CC2[C@H](N)C1; assay: as §1; procedure, shortened: as §2
[5] = compound: COc1ccc2c(c1)C1CCC2[C@@H]1N; assay: as §1; procedure, shortened: as §2
[6] = compound: COc1cccc2c1C1CC2[C@H](N)C1; assay: as §1; procedure, shortened: as §2
[7] = compound: COc1ccc2c(c1)C1CC2[C@H](N)C1; assay: (§3) In vitro inhibition of Phenylethylamine N-Methyltransferase (PNMT) using radiochemical assay expressed as Vmax
[8] = compound: N[C@@H]1CC2CC1c1cc(O)c(O)cc12; assay: as §3
[9] = compound: COc1ccc2c(c1)C1CCC2[C@@H]1N; assay: as §3
[10] = compound: COc1cccc2c1C1CC2[C@H](N)C1; assay: as §3

| Molecule | Ki [1] [µM] | further results |
| --- | --- | --- |
| N[C@H]1C2CCC1c1cc(O)ccc12 (some centres undefined) | 108 |  |
| Oc1ccc2c(c1)CNCC2 | 2.6 |  |
| COc1ccc2c(c1)C1CC2[C@H](N)C1 (some centres undefined) | 1260 | Ratio [2]: 0.01 |
| Oc1cc2c(cc1O)CNCC2 | 5.7 |  |
| COc1cccc2c1CCNC2 | 550 |  |
| N[C@H]1C2CCC1c1c(O)cccc12 (some centres undefined) | > 4000 |  |
| N[C@@H]1CC2CC1c1c(O)cccc12 (some centres undefined) | > 3000 |  |
| COc1cccc2c1C1CC2C[C@H]1N (some centres undefined) | > 2000 |  |
| COc1ccc2c(c1)C1CC2C[C@H]1N (some centres undefined) | > 2000 |  |
| COc1cccc2c1C1CC2[C@H](N)C1 (some centres undefined) | > 2000 | Ratio [2]: 0.02 |
| COc1cccc2c1C1CCC2[C@@H]1N (some centres undefined) | 1100 |  |
| N[C@@H]1CC2CC1c1cccc(O)c12 (some centres undefined) | > 10000 |  |
| Oc1cccc2c1CCNC2 | 90 |  |
| COc1ccc2c(c1)C1CCC2[C@@H]1N (some centres undefined) | 735 | Ratio [2]: 0.08 |
| COc1cccc2c1CNCC2 | 3.8 |  |
| Oc1cccc2c1CNCC2 | 1080 |  |
| N[C@@H]1CC2CC1c1cc(O)c(O)cc12 (some centres undefined) |  | Ratio [2]: 0.06 |
| N[C@@H]1CC2C[C@@H]1c1ccccc12 |  | Ratio [2]: 0.01 |
| NC1C2CC[C@H]1c1ccccc12 (some centres undefined) |  | Ratio [2]: 0.12 |
| Oc1ccc2c(c1)CCNC2 | 7.8 |  |
| c1ccc2c(c1)CCNC2 [1,2,3,4-TETRAHYDROISOQUINOLINE] | 10.3 |  |
| COc1ccc2c(c1)CNCC2 | 20 |  |
| B1 |  | Km [3]: 392 µM; Km [4]: 602 µM; Km [5]: 294 µM; Km [6]: 970 µM; Vmax [7]: 0.06 nmol/min/mg; Vmax [8]: 0.44 nmol/min/mg; Vmax [9]: 0.23 nmol/min/mg; Vmax [10]: 0.22 nmol/min/mg |
